The record followed here is ChEMBL document CHEMBL2034874, “5-acetyl-2-arylbenzimidazoles as antiviral agents. Part 4” (Eur J Med Chem, 2012).

pEC50: −log10 of the molar value.

Data set [1] in a line: Cytotoxicity against human MT4 cells after 96 hrs by MTT assay. The class given is cell-based. In short, it runs like this:
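Exponentially growing MT-4 cells seeded at 1×10^5 cells/mL in RPMI-1640 with 10% FBS and incubated with serial compound dilutions at 37 °C and 5% CO2. Viability measured by MTT after 96 h. CC50 by linear regression against untreated controls.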
Background: Formazan colour is commonly taken as a measure of viable cells.

The test system of data set [2] is Human immunodeficiency virus 1. The experiment in a line: Antiviral activity against HIV1 3B infected in human MT4 cells assessed as inhibition of virus-induced cytopathogenicity after 4 days by MTT assay. The class given is functional, organism-based. Conditions: Human immunodeficiency virus 1, 3B, MT4, 96 h. An outline of the steps:
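MT-4 cells (1×10^4/well) in RPMI with serial compound dilutions, infected with HIV-1 IIIB at 100 CCID50 (m.o.i. 0.01). Viability measured by MTT after 4 days at 37 °C. EC50 for 50% protection from cytopathogenicity obtained by linear regression against untreated controls.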
In general terms: Damage to the host cells serves as the signal in cytopathic effect assays.

Data set [3] can be described thus: Cytotoxicity against MDBK cells after 48 to 96 hrs by MTT assay. It counts as cell-based, Bos taurus. Particulars: cattle. In short, it runs like this:
(§1)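 Mock-infected MDBK (6×10^5 cells/mL, MEM-E with 10% horse serum) or BHK (1×10^6 cells/mL, MEM-E with 10% FBS) cells incubated with serial compound dilutions at 37 °C and 5% CO2. Viability measured by MTT after 48–96 h. CC50 by linear regression against untreated controls.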

Data set [4] is described as follows: Antiviral activity against BVDV1 NADL ATCC VR-534 infected in MDBK cells assessed as inhibition of virus-induced cytopathogenicity after 3 to 4 days by MTT assay. The class given is functional, cell-based, Bovine viral diarrhea virus 1-NADL. Conditions: Bovine viral diarrhea virus isolates and strains, ATCC VR-534, MDBK. An outline of the steps: (§2)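 BHK (5×10^4/well) or MDBK (3×10^4/well) cells grown to confluent monolayers overnight, infected at m.o.i. 0.01 in maintenance MEM-Earl with 0.5% inactivated FBS. Serially diluted compounds added after 1 h. Viability read by MTT after 3–4 days at 37 °C. Values are expressed as % of untreated controls, and EC50 is derived by linear regression. Duplicate samples.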

The nature of data set [5]: Cytotoxicity against BHK21 cells by MTT assay. The class given is cell-based, Mesocricetus auratus. Conditions: hamster, BHK-21 cells. An outline of the steps:
as §1

In a further data set the test system is Yellow fever virus. The experiment in a line: Antiviral activity against Yellow fever virus 17D infected in BHK21 cells assessed as inhibition of virus-induced cytopathogenicity after 3 to 4 days by MTT assay. It counts as functional, cell-based. Particulars: BHK-21.
The test system of data set [6] is Mammalian orthoreovirus 1. The experiment in a line: Antiviral activity against Reovirus 1 3651 ATCC VR-214 infected in BHK21 cells assessed as inhibition of virus-induced cytopathogenicity after 3 to 4 days by MTT assay. It counts as functional, organism-based. Conditions: Mammalian orthoreovirus 1, 3651 ATCC VR-214, BHK-21. An outline of the steps:
as §2

The nature of data set [7]: Cytotoxicity against african green monkey Vero 76 cells after 48 to 96 hrs by MTT assay. It counts as cell-based. Particulars: chlorocebus sabaeus.
A further data set relates to Coxsackievirus B5. The experiment in a line: Antiviral activity against Coxsackie virus type B5 Ohio-1 ATCC VR-29 infected in african green monkey Vero-76 cells assessed as reduction in viral plaque after 3 days by crystal violet staining. It counts as functional, organism-based. Particulars: Enterovirus B, Ohio-1 ATCC VR-29, Vero 76, 72 h. In short, it runs like this: (§3)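 Vero-76 monolayers (2×10^5 cells/well) infected for 2 h at 50–100 PFU/well. Unadsorbed virus removed. D-MEM with 1% inactivated FBS, 0.75% methylcellulose and serial compound dilutions added. Incubation at 37 °C for 3 days (CVB-5, HSV-1) or 5 days (RSV). Fixed and stained with 50% ethanol/0.8% crystal violet, then plaques counted. EC50 by linear regression versus untreated controls.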

A further data set concerns Poliovirus 1. Kind of data set: Antiviral activity against Polio virus type 1 strain sabin ATCC VR-1562 infected in african green monkey Vero-76 cells assessed as reduction in viral plaque after 2 days by crystal violet staining. The class given is functional, cell-based, Human poliovirus 1 strain Sabin. Particulars: Enterovirus C, ATCC VR-1562, Vero 76, 48 h.
Data set [8] in a line: Antiviral activity against Human respiratory syncytial virus A2 ATCC VR-1540 infected in african green monkey Vero-76 cells assessed as reduction in viral plaque after 5 days by crystal violet staining. It counts as functional, cell-based. Conditions: ATCC VR-1540, Vero 76, 120 h. In short, it runs like this: as §3
Data set [9] relates to Vesicular stomatitis Indiana virus. The experiment in a line: Antiviral activity against Vesicular stomatitis virus indiana ATCC VR-1540 infected in african green monkey Vero-76 cells assessed as reduction in viral plaque after 2 days by crystal violet staining. It counts as functional, organism-based. Conditions: ATCC VR-1540, Vero 76, 48 h.
A further data set deals with Vaccinia virus. Kind of data set: Antiviral activity against Vaccinia virus Elstree-Lister ATCC VR-1549 infected in african green monkey Vero-76 cells assessed as reduction in viral plaque after 3 days by crystal violet staining. It counts as functional, organism-based. Particulars: Orthopoxvirus vaccinia, Elstree-Lister ATCC VR-1549, Vero 76, 72 h.
The test system of a further data set is Human alphaherpesvirus 1. The experiment in a line: Antiviral activity against Herpes simplex virus type 1 KOS ATCC VR-1493 infected in african green monkey Vero-76 cells assessed as reduction in viral plaque after 3 days by crystal violet staining. The class given is functional, organism-based. Particulars: Human alphaherpesvirus 1, KOS ATCC VR1493, Vero 76, 72 h. An outline of the steps:
as §3

As usually defined, the CC50 is the concentration giving 50% cytotoxicity. For orientation: pEC50 means the negative decadic logarithm of the EC50, by convention in mol/L. In data set [1], `COc1ccc(-c2nc3cc(C(C)=O)ccc3[nH]2)c(OC)c1OC` yielded a CC50 at 96 h of over 100 µM. Besides, the pEC50 (in data set [2]; in [4]; with Yellow fever virus; in [6]; in the data set with Coxsackievirus B5; with Poliovirus 1) was under 4.00 each time. Moreover, the negative-log EC50 (pEC50) (in data set [8]; in [9]; in the data set on Vaccinia virus; in the data set on Human alphaherpesvirus 1) was under 4.00 throughout. In addition, the CC50 in data set [3], in data set [5] and in data set [7] was over 100 µM in each case.

Consider `C/C(=N\NC(N)=S)c1ccc2c(c1)nc(-c1ccc(C(F)(F)F)cc1)n2C1CCCCC1`, for which the CC50 at 96 h in data set [1] was found to be 30 µM. The negative logarithm of the EC50 (pEC50) was at most 4.52 in [2]; under 4.00 in [4]; under 4.00 with Yellow fever virus; under 4.00 in data set [6]; under 4.00 in the data set on Coxsackievirus B5; under 4.00 in the data set with Poliovirus 1. In addition, the pEC50 (in data set [8]; in [9]; in the data set on Vaccinia virus; in the data set with Human alphaherpesvirus 1) was under 4.00 throughout. Besides, the CC50 in data set [3], in data set [5] and in [7] was over 100 µM in each case.

`C/C(=N\NC(N)=S)c1ccc2[nH]c(-c3ccoc3)nc2c1`: in data set [1], the CC50 at 96 h turned out to be 86 µM. Further, the pEC50 is under 4.07 in data set [2]; 5.10 in data set [4]; under 4.00 in the data set on Yellow fever virus; under 4.00 in data set [6]; under 4.00 in the data set on Coxsackievirus B5; 4.00 in the data set with Poliovirus 1. For the same compound, the pEC50 (in data set [8]; in data set [9]; in the data set with Vaccinia virus; with Human alphaherpesvirus 1) was under 4.00 each time. Further, the CC50 in [3] is over 100 µM; in data set [5] it was over 100 µM; in data set [7] it was 100 µM.

In turn, `COc1ccc(-c2nc3cc(C(C)O)ccc3[nH]2)cc1` (configuration not stated) returned a CC50 at 96 h in data set [1] of at least 100 µM. For the same compound, the pEC50 (in [2]; in data set [4]; with Yellow fever virus; in data set [6]; in the data set with Coxsackievirus B5; in the data set with Poliovirus 1) was under 4.00 in each case. For the same compound, the pEC50 (in data set [8]; in data set [9]; in the data set on Vaccinia virus; in the data set with Human alphaherpesvirus 1) was under 4.00 each time. The CC50 in [3], in [5] and in [7] was over 100 µM throughout.

In the case of `CC(=O)c1ccc2c(c1)nc(-c1ccc(Cl)cc1)n2C1CCCCC1`, in data set [1], the CC50 at 96 h was found to be 58 µM. Also, the pEC50 in [2] was under 4.24; in data set [4], 4.64; in the data set on Yellow fever virus it was under 4.00; in data set [6], under 4.00; in the data set on Coxsackievirus B5 it was under 4.00; with Poliovirus 1, under 4.00. Besides, the pEC50 (in data set [8]; in data set [9]; with Vaccinia virus; with Human alphaherpesvirus 1) was under 4.00 each time. In addition, the CC50 in [3], in data set [5] and in data set [7] was over 100 µM each time.

`COc1ccc(-c2nc3cc(C(C)=O)ccc3n2C2CCCCC2)c(OC)c1` yielded a CC50 at 96 h in [1] of 21 µM. In addition, the pEC50 was under 4.68 in data set [2]; under 4.68 in [4]; under 5.07 in the data set with Yellow fever virus; under 4.07 in data set [6]; under 4.15 in the data set with Coxsackievirus B5; under 4.15 with Poliovirus 1. For the same compound, the pEC50 (in data set [8]; in data set [9]; in the data set on Vaccinia virus; in the data set on Human alphaherpesvirus 1) was under 4.15 in each case. The CC50 was 21 µM in data set [3], 8.5 µM in data set [5] and 70 µM in data set [7].

`C/C(=N\NC(N)=S)c1ccc2c(c1)nc(-c1ccc(Cl)cc1)n2C1CCCCC1` had a CC50 at 96 h in data set [1] of 17 µM. In addition, the pEC50 in data set [2] is at most 4.77; in [4], under 4.00; with Yellow fever virus, under 4.00; in data set [6], under 4.00; in the data set with Coxsackievirus B5, under 4.00; in the data set on Poliovirus 1, under 4.00. For the same compound, the pEC50 (in data set [8]; in data set [9]; with Vaccinia virus; with Human alphaherpesvirus 1) was under 4.00 in each case. For the same compound, the CC50 in [3], in data set [5] and in data set [7] was over 100 µM throughout.

`COc1ccc(-c2nc3cc(C(C)=O)ccc3n2C2CCCCC2)cc1` displayed a CC50 at 96 h in data set [1] of 27 µM. Further, the pEC50 is under 4.57 in data set [2]; 4.68 in data set [4]; 4.87 in the data set with Yellow fever virus; under 4.00 in [6]; under 4.52 with Coxsackievirus B5; under 4.52 with Poliovirus 1. In addition, the pEC50 (in [8]; in data set [9]; with Vaccinia virus; in the data set with Human alphaherpesvirus 1) was under 4.52 throughout. For the same compound, the CC50 in [3] is over 100 µM; in [5], over 100 µM; in data set [7], 30 µM.

In [1], `COc1ccc(-c2nc3cc(C(C)O)ccc3[nH]2)c(OC)c1` (configuration not stated) returned a CC50 at 96 h of at least 100 µM. The pEC50 (in data set [2]; in [4]; in the data set with Yellow fever virus; in [6]; in the data set on Coxsackievirus B5; with Poliovirus 1) was under 4.00 in each case. For the same compound, the pEC50 (in [8]; in [9]; with Vaccinia virus; with Human alphaherpesvirus 1) was under 4.00 each time. In addition, the CC50 in data set [3], in [5] and in data set [7] was over 100 µM each time.

Turning to `CC(=O)c1ccc2c(c1)nc(-c1ccccc1)n2C1CCCCC1`, in data set [1], it took 37 µM to reach half-maximal cytotoxicity (CC50 at 96 h). In addition, the pEC50 is under 4.43 in data set [2]; 4.22 in data set [4]; 4.88 in the data set with Yellow fever virus; under 4.00 in data set [6]; under 4.10 in the data set with Coxsackievirus B5; under 4.10 with Poliovirus 1. In addition, the pEC50 was 4.60 in data set [8], under 4.10 in [9], under 4.10 in the data set with Vaccinia virus and under 4.10 in the data set on Human alphaherpesvirus 1. The CC50 is over 100 µM in [3], 100 µM in data set [5] and 80 µM in data set [7].

For `C/C(=N\NC(N)=S)c1ccc2c(c1)nc(-c1ccccc1)n2C1CCCCC1`, it took 20 µM to reach half-maximal cytotoxicity in data set [1] (CC50 at 96 h). The pEC50 in [2] is 5.00; in [4], 5.35; with Yellow fever virus it was 5.05; in data set [6] it was under 4.42; in the data set with Coxsackievirus B5, under 4.70; in the data set on Poliovirus 1 it was under 4.70. The pEC50 (in data set [8]; in [9]; in the data set with Vaccinia virus; in the data set on Human alphaherpesvirus 1) was under 4.70 in each case. Moreover, the CC50 in [3] was 24 µM; in [5] it was 38 µM; in data set [7], 20 µM.

Compound `COc1ccc(-c2nc3cc(C(C)O)ccc3[nH]2)c(OC)c1OC` (configuration not stated) had a CC50 at 96 h in data set [1] of 79 µM. Further, the negative-log EC50 (pEC50) in [2] is under 4.10; in data set [4], under 4.22; in the data set on Yellow fever virus, under 4.22; in data set [6], under 4.00; in the data set on Coxsackievirus B5 it was under 4.00; in the data set on Poliovirus 1 it was under 4.00. Besides, the pEC50 (in data set [8]; with Vaccinia virus; in the data set with Human alphaherpesvirus 1) was under 4.00 each time. Moreover, the CC50 in data set [3] was 60 µM; in [5] it was 60 µM; in [7] it was at least 100 µM.
